Measured values pooled from the literature.
Lines come from different studies, so protocols differ.
Read-out: cell growth or viability

Cc1cc(C)n(C(=S)[S][Au][PH](CCCCCC[PH]([Au][S]C(=S)n2nc(C)cc2C)(c2ccccc2)c2ccccc2)(c2ccccc2)c2ccccc2)n1  GI50 (UO-31): 0.482 µM
CCc1n(Cc2ccc3ccccc3n2)cc[n+]1Cc1ccc2ccccc2n1  TGI (HOP-92; SRB): 0.521 µM
COc1ccc(-c2ccc(-c3ccc(C(=N)N)nc3)s2)cc1  GI50 (SN12C): 1.83 µM
CC1(C)CCC(CN2CCN(c3ccc(C(=O)NS(=O)(=O)c4ccc(NCC5CCOCC5)c([N+](=O)[O-])c4)c(Oc4cnc5[nH]ccc5c4)c3)CC2)=C(c2ccc(Cl)cc2)C1  EC50 (MDCK; 24 h): > 50 µM
COc1cc(-c2ccc(-c3ccc(C(=N)N)nc3)s2)cc(OC)c1OC  GI50 (HOP-92; SRB): 1.91 µM
CCCc1n(Cc2ccc3ccccc3n2)cc[n+]1Cc1ccc2ccccc2c1  TGI (HOP-92; SRB): 1.12 µM
CC(C)C[C@H](NC(=O)[C@H](Cc1ccccc1)NC(=O)c1cnccn1)B(O)O  IC50 (OVK18; ATP luminescence): 0.0088 µM
COc1cc(OC)c2nccc(N3CCc4c(cc(Cn5ccnc5)cc4-c4cn(C)nc4C(F)(F)F)C3=O)c2c1  GI50 (K562; ATP luminescence; 5 days): 7.3 µM
c1ccc(-c2n(Cc3ccc4ccccc4c3)cc[n+]2Cc2ccc3ccccc3c2)cc1  TGI (HOP-62; SRB): 3.23 µM
Nc1c2c(nc3ccccc13)CCCC2O (stereo not shown)  IC50 (CAL-27; 72 h): > 20 µM
C[C@@H](Oc1cc(-c2cnn(C3CCNCC3)c2)cnc1N)c1c(Cl)ccc(F)c1Cl  GI50 (M091; resazurin; 48 h): 0.01 µM
Cc1n(Cc2ccc3ccccc3n2)cc[n+]1Cc1ccc2ccccc2c1  TGI (HOP-62; SRB): 6.66 µM
CC1(C)C(=O)NC2=C1C(=O)C(=O)c1ccccc12  IC50 (CAL-27; 72 h): 2.88 µM
